Data reported in paper PMC9582641 (Molecular Biology of the Cell, 2022).
Where no end group is shown, it is not given here. [ ]: non-standard residue; d: D form. Lys(Me3) = C[N+](C)(C)CCCC[C@H](N)C(=O)O; pT = C[C@@H](OP(=O)(O)O)[C@H](N)C(=O)O; Lys(Me2) = CN(C)CCCC[C@H](N)C(=O)O; Lys(Me) = CNCCCC[C@H](N)C(=O)O

Key:
[1] = test system: U2OS cells; test: Histone H3K4ac immunoblot in U2OS cells after HAT inhibition or Tip60 depletion; format: cell-based; conditions: for H3K4ac level: U2OS cells, anti-H3K4ac immunoblot
How it was run: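 Asynchronous and nocodazole-arrested mitotic U2OS cells were treated with the Tip60 acetyltransferase inhibitor Nu9056 for 1 h. Separately, U2OS cells engineered for doxycycline-induced shRNA against Tip60 were depleted of Tip60. Histone H3 K4 acetylation was read by immunoblot with anti-H3K4ac antibody at 1:1000.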

[2] = test system: U2OS cells; test: Aurora B at centromeres of interphase; format: cell-based; conditions: interphase (S/G2) cells, immunofluorescence, ACA mask
[3] = molecular target: hSurvivin (Homo sapiens, UniProt O15392); conditions: ITC, pH 7.2, 25°C; ref Niedzialkowska et al. (2012); cited from earlier work
Chain of hSurvivin (O15392 whole entry): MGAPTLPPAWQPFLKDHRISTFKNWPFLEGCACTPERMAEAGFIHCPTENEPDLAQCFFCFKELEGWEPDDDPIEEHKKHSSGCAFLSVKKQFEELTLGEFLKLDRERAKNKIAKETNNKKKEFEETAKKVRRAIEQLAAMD

[4] = test system: U2OS cells; format: cell-based; conditions: HDAC3 shRNA, immunofluorescence
[5] = molecular target: human Survivin (hSurvivin) (human, UniProt O15392 1-142); test: ITC
Chain of human Survivin (hSurvivin) (O15392 whole entry): as above

Molecule	dH [5]	stoichiometry N [5]	further results
Clc1ccc(-c2csc(NN=C3CCCC3)n2)cc1 [CTPH2]			H3K4ac level [1]: not GCN5 (CTPH2) or p300/CBP (Inhibitor VI) resulted in decreased H3K4ac levels
c1cc(SSc2ccns2)sn1 [Nu9056]			Aurora B localization at centromeres in interphase cells [2]: leads to Aurora B localization at centromeres in interphase (S/G2) cells; H3K4ac level [1]: resulted in decreased H3K4ac levels; H3K4ac level in mitotic cells ([1]; mitotic U2OS cells, nocodazole arrested, Nu9056 for 1 h, immunoblot): also sensitive to the Tip60 inhibitor
H3(1-12): first 12 amino acids of histone H3; values from Niedzialkowska et al. (2012)			–TΔS [3]: –4040 cal/mol
H3T3ph(1-12): histone H3 residues 1-12 with T3 phosphorylation; values from Niedzialkowska et al. (2012)			–TΔS [3]: –2800 cal/mol
shHDAC3: HDAC3 shRNA targeting sequence AGAAGTCCACTACCTGGTT (the letters are possibly those of the target site)			Aurora B at centromeres after HDAC3 depletion [4]: most of the Aurora B remains on noninner centromeric (chromosome arm) regions after HDAC3 depletion
AR[pT][Lys(Me2)]QTARKSTG (peptide, UniProt P68431 2-13, looked up) [histone H3 peptide H3T3phK4me2(1-12)]	-6.25 ± 0.06 kcal/mol	0.873 ± 0.004	
ART[Lys(Me)]QTARKSTG (peptide, UniProt P68431 2-13, looked up) [histone H3 peptide H3K4me1(1-12)]	-2.68 ± 0.06 kcal/mol	1.08 ± 0.012	
ART[Lys(Me3)]QTARKSTG (peptide, UniProt P68431 2-13, looked up) [histone H3 peptide H3K4me3(1-12)]	-6 ± 0.7 kcal/mol	0.83 ± 0.07	
AR[pT][Lys(Me)]QTARKSTG (peptide, UniProt P68431 2-13, looked up) [histone H3 peptide H3T3phK4me1(1-12)]	-4.692 ± 0.026 kcal/mol	1.03 ± 0.005	
AR[pT]K(Ac)QTARKSTG (peptide, UniProt P68431 2-13, looked up) [histone H3 peptide H3T3phK4ac(1-12)]	-7.3 ± 0.1 kcal/mol	0.965 ± 0.009	
ART[Lys(Me2)]QTARKSTG (peptide, UniProt P68431 2-13, looked up) [histone H3 peptide H3K4me2(1-12)]	-2.61 ± 0.04 kcal/mol	0.899 ± 0.01	
AR[pT][Lys(Me3)]QTARKSTG (peptide, UniProt P68431 2-13, looked up) [histone H3 peptide H3T3phK4me3(1-12)]	-4.63 ± 0.09 kcal/mol	1.21 ± 0.02	
